Experimental findings from ChEMBL document CHEMBL1122187, “Synthesis and antiviral activity of certain carbamoylpyrrolopyrimidine and pyrazolopyrimidine nucleosides” (1982) are described below.

What all share (assay type): functional, Chlorocebus sabaeus
For experiment [1], the system named is Vero. As to the kind of experiment: In vitro antiviral activity against parainfluenza type 3(para 3) virus was determined in african green monkey kidney (vero,V) expressed as virus rating. In a few lines: (§1)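 Cell monolayers (18 h) infected with 320 TCID50 of virus. Compound was added within 15–30 min at half-log dilutions from 1000 to 1 μg/mL. After 72 h at 37 °C in 5% CO2, CPE was scored 0–4 by microscopy. VR = sum of (virus control − treated) scores, halved at partially toxic levels, divided by 10 × test cups per drug level.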

Experiment [2] concerns Vero. Nature of the experiment: Percentage plaque reduction was determined against yellow fever(YF) virus in african green monkey kidney (vero,V); 61-90.
In experiment [3] the test system is Vero. Nature of the experiment: Percentage plaque reduction was determined against venezuelan equine encephalitis (VEE) virus in african green monkey kidney (vero,V) at a conc of 25-100 ug/mL.
The test system of experiment [4] is Vero. As to the kind of experiment: Percentage plaque reduction was determined against Sandfly fever (SF) virus in african green monkey kidney (vero,V) at a conc of <25 ug/mL.
The test system of experiment [5] is Vero. Nature of the experiment: Percentage plaque reduction was determined against Sandfly fever (SF) virus in african green monkey kidney (vero,V) at a conc of 25-100 ug/mL.
For experiment [6], the system named is Vero. As to the kind of experiment: In vitro antiviral activity against vaccinia(VV) virus was determined in african green monkey kidney (vero,V) expressed as virus rating. In a few lines: as §1
Experiment [7] concerns Vero. Nature of the experiment: Percentage plaque reduction was determined against venezuelan equine encephalitis (VEE) virus in african green monkey kidney (vero,V) at a conc of 250-500 ug/mL.
Experiment [8] deals with Vero. Nature of the experiment: Percentage plaque reduction was determined against venezuelan equine encephalitis (VEE) virus in african green monkey kidney (vero,V) at a conc of <25 ug/mL.
In experiment [9] the test system is Vero. As to the kind of experiment: In vitro antiviral activity against herpes simplex type 1 (HSV-1) virus was determined in african green monkey kidney (vero,V) expressed as virus rating. An outline of the steps:
as §1

The test system of experiment [10] is Vero. As to the kind of experiment: Percentage plaque reduction was determined against pichinde(PICH) virus in african green monkey kidney (vero,V). An outline of the steps:
(§2)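 Infected Vero 24-well monolayers: virus adsorbed 1 h at 37 °C, then overlaid with agar holding dilutions of compound and incubated again at 37 °C with CO₂. Plaques were stained with crystal violet and counted. Inhibition was scored as % plaque reduction bands (10-30%, 31-60%, 61-90%), each tied to a drug concentration range.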

Experiment [11] concerns Vero. As to the kind of experiment: Percentage plaque reduction was determined against Sandfly fever (SF) virus in african green monkey kidney (vero,V) at a conc of 250-500 ug/mL.
Experiment [12] concerns Vero. Nature of the experiment: Percentage plaque reduction was determined against rift valley fever(RVF) virus in african green monkey kidney (vero,V) at a conc of 100-250 ug/mL.
Experiment [13] relates to Vero. As to the kind of experiment: Percentage plaque reduction was determined against venezuelan equine encephalitis (VEE) virus in african green monkey kidney (vero,V) at a conc of 100-250 ug/mL.
For experiment [14], the system named is Vero. As to the kind of experiment: Percentage plaque reduction was determined against Sandfly fever (SF) virus in african green monkey kidney (vero,V) at a conc of 100-250 ug/mL.
The test system of experiment [15] is Vero. Nature of the experiment: Percentage plaque reduction was determined against rift valley fever(RVF) virus in african green monkey kidney (vero,V) at a conc of <25 ug/mL.
Experiment [16] concerns Vero. Nature of the experiment: Percentage plaque reduction was determined against rift valley fever(RVF) virus in african green monkey kidney (vero,V) at a conc of 250-500 ug/mL.
Experiment [17] relates to Vero. Nature of the experiment: Percentage plaque reduction was determined against rift valley fever(RVF) virus in african green monkey kidney (vero,V) at a conc of 25-100 ug/mL.
Experiment [18] relates to Vero. As to the kind of experiment: Percentage plaque reduction was determined against yellow fever(YF) virus in african green monkey kidney (vero,V).Toxic level(32 ug/mL); 61-90.
The test system of experiment [19] is Vero. Nature of the experiment: Percentage plaque reduction was determined against venezuelan equine encephalitis (VEE) virus in african green monkey kidney (vero,V) at a conc of 250-500 ug/mL. Toxic level(32 ug/mL).
Experiment [20] relates to Vero. Nature of the experiment: In vitro antiviral activity against herpes simplex type 1 (HSV-1) virus was determined in african green monkey kidney (vero,V) expressed as virus rating. Toxic level(32 ug/mL). In a few lines:
as §1

In experiment [21] the test system is Vero. Nature of the experiment: Percentage plaque reduction was determined against Sandfly fever (SF) virus in african green monkey kidney (vero,V) at a conc of 250-500 ug/mL; 10-30.
Experiment [22] concerns Vero. Nature of the experiment: Percentage plaque reduction was determined against venezuelan equine encephalitis (VEE) virus in african green monkey kidney (vero,V) at a conc of <25 ug/mL. Toxic level(32 ug/mL).
In experiment [23] the test system is Vero. Nature of the experiment: Percentage plaque reduction was determined against pichinde(PICH) virus in african green monkey kidney (vero,V).Toxic level(32 ug/mL); 61-90. An outline of the steps: as §2
The test system of experiment [24] is Vero. Nature of the experiment: Percentage plaque reduction was determined against venezuelan equine encephalitis (VEE) virus in african green monkey kidney (vero,V) at a conc of 100-250 ug/mL. Toxic level(32 ug/mL).
In experiment [25] the test system is Vero. As to the kind of experiment: In vitro antiviral activity against parainfluenza type 3(para 3) virus was determined in african green monkey kidney (vero,V) expressed as virus rating. Toxic level(32 ug/mL). In a few lines: as §1
Experiment [26] deals with Vero. As to the kind of experiment: Percentage plaque reduction was determined against rift valley fever(RVF) virus in african green monkey kidney (vero,V) at a conc of 25-100 ug/mL. Toxic level(32 ug/mL); 61-90.
Experiment [27] deals with Vero. As to the kind of experiment: Percentage plaque reduction was determined against venezuelan equine encephalitis (VEE) virus in african green monkey kidney (vero,V) at a conc of 25-100 ug/mL. Toxic level(32 ug/mL).

Regarding `CSc1ncnc2c([C@@H]3O[C@H](COC(C)=O)[C@@H](OC(C)=O)[C@H]3OC(C)=O)n[nH]c12`, the results for the Virus rating in the experiment on Vero [1], in the experiment on Vero [6] and in the experiment with Vero [9] were 1, 1.2 and 0.6, respectively. Further, the Plaque reduction is on record as 61% in the experiment with Vero [2]; 0% in the experiment on Vero [3]; 0% in the experiment with Vero [4]; 0% with Vero [5]; 0% in the experiment with Vero [7]; 0% with Vero [8]. Moreover, the Plaque reduction with Vero [10], in the experiment with Vero [11], in the experiment with Vero [12], with Vero [13], in the experiment on Vero [14] and in the experiment on Vero [15] was 0% each time. For the same compound, the Plaque reduction in the experiment with Vero [16] and in the experiment with Vero [17] was 0% throughout.

For `O=C1N=CN=C2C1C=CN2C1O[C@H](CO)[C@@H](O)[C@H]1O` (some centres not stated), the Plaque reduction in the experiment on Vero [18] was determined as 61%; in the experiment with Vero [19], 0%; in the experiment on Vero [21], 10%; in the experiment on Vero [22], 0%; in the experiment with Vero [23], 61%; with Vero [24], 0%. Besides, the Plaque reduction with Vero [26] turned out to be 61%; with Vero [27], 0%. For the same compound, the Virus rating in the experiment on Vero [20] and in the experiment with Vero [25] was 0 each time.
